Assay results as given in ChEMBL document CHEMBL1159052 (Bioorg Med Chem, 2010).

Key:
[1] = Displacement of [3H]MLA from alpha7 nAChR in rat brain homogenate by liquid scintillation spectrophotometry; type: tissue-based
How it was run: (§1)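 Membranes came from whole brain minus cortex and cerebellum, washed in Krebs-HEPES buffer at pH 7.5, 100–140 μg protein per tube. IC50 came from a curve fit; Ki by Cheng-Prusoff. At least four experiments, each in duplicate.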

[2] = biological target: T1, Neuronal acetylcholine receptor; alpha4/beta2 (Rattus norvegicus, UniProt P09483+P12390); assay: Displacement of [3H]nicotine from alpha4beta2 nAChR in rat brain homogenate by liquid scintillation spectrophotometry; type: tissue-based; how it was run: as §1
[3] = biological target: Sodium-dependent dopamine transporter (Rattus norvegicus, UniProt P23977); assay: Inhibition of [3H]DA uptake at DAT in rat brain striatal synaptosomes by liquid scintillation spectrophotometry; type: subcellular
How it was run: (§2)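 Synaptosomes were striatal for [3H]DA and hippocampal for [3H]5-HT, as P2 pellets in oxygenated Krebs with pargyline and ascorbate (pH 7.4), protein 400 μg/ml. Drug at […] was preincubated 10 min at 34 °C, then 10 nM tritiated substrate was added for 10 min. Uptake was stopped with ice-cold buffer and filtered on GF/B. Nonspecific uptake used 10 μM nomifensine (DA) or 10 μM fluoxetine (5-HT). Duplicates; IC50 by curve fit; Ki by Cheng-Prusoff.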

[4] = biological target: Sodium-dependent serotonin transporter (Rattus norvegicus, UniProt P31652); assay: Inhibition of [3H]5HT uptake at SERT in rat brain hippocampal synaptosomes by liquid scintillation spectrophotometry; type: subcellular, Hippocampus; how it was run: as §2
[5] = biological target: T2, Synaptic vesicular amine transporter (Rattus norvegicus, UniProt Q01827); assay: Displacement of [3H]MTBZ from VMAT2 in rat whole brain vesicles by liquid scintillation spectrophotometry
How it was run: (§3)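 Vesicles came from rat whole brain minus cerebellum, by hypotonic lysis and 100,000g pelleting, in HEPES/potassium-tartrate/MgSO4 buffer at pH 7.5, 15 μg protein per 100 μl. Final radioligand was 3 nM [3H]MTBZ or [3H]DTBZ, run in duplicate. Samples were filtered on PEI-soaked GF/B. Ki values come from at least four independent experiments.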

[6] = biological target: T2, Synaptic vesicular amine transporter; assay: Displacement of [3HDTBZ from VMAT2 in rat whole brain vesicles by liquid scintillation spectrophotometry
How it was run: as §3, with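 “duplicate. […]” for “duplicate.”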

[7] = biological target: Synaptic vesicular amine transporter (Homo sapiens, UniProt Q05940); assay: Binding affinity to VMAT2 receptor
[8] = biological target: T1, Neuronal acetylcholine receptor; alpha4/beta2; assay: Antagonist activity at alpha4beta2 nAChR in rat brain synaptosomes assessed as inhibition of nicotine-induced 86Rb+ efflux by liquid scintillation spectrophotometry; type: functional, subcellular

T1 sequence (P09483 whole entry): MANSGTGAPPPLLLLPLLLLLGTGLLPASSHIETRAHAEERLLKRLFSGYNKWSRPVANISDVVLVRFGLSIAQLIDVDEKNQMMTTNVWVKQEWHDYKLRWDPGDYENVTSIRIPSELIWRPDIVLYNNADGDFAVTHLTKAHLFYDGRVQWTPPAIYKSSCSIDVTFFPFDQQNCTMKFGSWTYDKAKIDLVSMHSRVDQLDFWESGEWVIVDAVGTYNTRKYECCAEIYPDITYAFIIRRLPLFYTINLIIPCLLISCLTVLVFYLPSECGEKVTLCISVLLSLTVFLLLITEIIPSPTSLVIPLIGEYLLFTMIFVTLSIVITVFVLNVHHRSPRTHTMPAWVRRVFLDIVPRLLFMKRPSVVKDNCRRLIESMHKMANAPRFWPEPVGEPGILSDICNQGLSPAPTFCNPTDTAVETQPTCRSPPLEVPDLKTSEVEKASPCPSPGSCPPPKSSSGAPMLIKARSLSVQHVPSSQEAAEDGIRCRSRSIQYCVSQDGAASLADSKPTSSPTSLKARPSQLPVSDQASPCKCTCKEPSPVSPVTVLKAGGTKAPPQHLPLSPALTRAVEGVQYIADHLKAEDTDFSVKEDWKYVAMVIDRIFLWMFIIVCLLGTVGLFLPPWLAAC
T1 sequence (P12390 whole entry): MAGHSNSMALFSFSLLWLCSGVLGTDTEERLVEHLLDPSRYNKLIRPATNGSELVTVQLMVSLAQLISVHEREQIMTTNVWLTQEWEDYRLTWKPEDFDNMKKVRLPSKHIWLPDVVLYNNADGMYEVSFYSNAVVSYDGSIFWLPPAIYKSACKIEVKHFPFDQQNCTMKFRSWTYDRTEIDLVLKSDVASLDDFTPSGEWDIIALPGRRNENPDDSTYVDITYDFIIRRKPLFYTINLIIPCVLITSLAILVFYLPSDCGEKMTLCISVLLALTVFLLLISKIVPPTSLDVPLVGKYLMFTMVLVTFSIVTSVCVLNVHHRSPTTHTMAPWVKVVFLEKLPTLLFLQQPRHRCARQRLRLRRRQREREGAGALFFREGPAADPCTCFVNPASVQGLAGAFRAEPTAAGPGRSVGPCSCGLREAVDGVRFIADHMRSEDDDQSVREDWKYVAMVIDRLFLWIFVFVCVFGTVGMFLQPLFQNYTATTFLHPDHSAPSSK
T2 sequence (Q01827 whole entry): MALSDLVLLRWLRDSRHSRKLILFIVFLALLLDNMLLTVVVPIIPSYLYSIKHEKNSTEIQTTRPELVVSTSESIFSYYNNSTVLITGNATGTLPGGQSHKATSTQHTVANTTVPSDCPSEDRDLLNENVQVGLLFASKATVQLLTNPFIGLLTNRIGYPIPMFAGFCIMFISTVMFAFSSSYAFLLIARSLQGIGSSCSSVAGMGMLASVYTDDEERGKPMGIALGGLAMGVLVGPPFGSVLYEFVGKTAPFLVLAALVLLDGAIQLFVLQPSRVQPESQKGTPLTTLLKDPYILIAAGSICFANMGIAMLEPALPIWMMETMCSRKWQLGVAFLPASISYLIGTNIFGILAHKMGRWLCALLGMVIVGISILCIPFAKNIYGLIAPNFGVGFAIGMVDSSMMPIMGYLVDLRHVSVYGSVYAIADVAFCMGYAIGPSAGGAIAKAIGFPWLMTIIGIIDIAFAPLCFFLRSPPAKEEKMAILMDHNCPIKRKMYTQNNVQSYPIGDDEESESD
Sequence of Sodium-dependent dopamine transporter (P23977 whole entry): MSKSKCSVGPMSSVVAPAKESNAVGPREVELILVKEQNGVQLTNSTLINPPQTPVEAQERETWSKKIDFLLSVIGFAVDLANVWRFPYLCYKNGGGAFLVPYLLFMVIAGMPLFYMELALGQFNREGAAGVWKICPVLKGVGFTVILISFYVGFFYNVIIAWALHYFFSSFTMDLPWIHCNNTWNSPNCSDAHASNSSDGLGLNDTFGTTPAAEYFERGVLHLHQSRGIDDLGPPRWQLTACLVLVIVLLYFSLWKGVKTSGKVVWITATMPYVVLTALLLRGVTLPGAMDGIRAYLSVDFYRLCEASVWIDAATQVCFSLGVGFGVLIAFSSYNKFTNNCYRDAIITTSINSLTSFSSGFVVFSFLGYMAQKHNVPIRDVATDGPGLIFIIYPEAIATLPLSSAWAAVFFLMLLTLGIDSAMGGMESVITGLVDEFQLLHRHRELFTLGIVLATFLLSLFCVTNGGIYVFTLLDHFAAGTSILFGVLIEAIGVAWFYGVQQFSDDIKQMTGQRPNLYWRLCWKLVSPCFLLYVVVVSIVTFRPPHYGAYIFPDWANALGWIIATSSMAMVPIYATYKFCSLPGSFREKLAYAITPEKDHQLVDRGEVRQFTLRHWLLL
Sequence of Sodium-dependent serotonin transporter (P31652 whole entry): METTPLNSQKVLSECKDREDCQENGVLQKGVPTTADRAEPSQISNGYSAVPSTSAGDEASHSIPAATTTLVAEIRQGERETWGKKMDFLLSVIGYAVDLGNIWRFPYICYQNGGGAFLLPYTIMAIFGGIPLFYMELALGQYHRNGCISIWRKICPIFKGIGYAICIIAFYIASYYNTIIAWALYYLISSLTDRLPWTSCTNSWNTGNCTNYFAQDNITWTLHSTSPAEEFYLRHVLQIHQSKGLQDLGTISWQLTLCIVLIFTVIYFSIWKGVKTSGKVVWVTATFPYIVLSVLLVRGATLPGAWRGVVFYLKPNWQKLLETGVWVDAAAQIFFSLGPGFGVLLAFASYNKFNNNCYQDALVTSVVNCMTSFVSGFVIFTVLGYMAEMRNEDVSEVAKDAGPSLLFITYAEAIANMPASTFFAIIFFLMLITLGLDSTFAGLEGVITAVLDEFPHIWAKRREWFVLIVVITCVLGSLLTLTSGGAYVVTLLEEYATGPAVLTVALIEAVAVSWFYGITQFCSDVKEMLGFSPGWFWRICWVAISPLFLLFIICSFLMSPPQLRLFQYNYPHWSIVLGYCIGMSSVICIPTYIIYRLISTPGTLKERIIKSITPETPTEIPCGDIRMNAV
Sequence of Synaptic vesicular amine transporter (Homo sapiens, UniProt Q05940) (Q05940 whole entry): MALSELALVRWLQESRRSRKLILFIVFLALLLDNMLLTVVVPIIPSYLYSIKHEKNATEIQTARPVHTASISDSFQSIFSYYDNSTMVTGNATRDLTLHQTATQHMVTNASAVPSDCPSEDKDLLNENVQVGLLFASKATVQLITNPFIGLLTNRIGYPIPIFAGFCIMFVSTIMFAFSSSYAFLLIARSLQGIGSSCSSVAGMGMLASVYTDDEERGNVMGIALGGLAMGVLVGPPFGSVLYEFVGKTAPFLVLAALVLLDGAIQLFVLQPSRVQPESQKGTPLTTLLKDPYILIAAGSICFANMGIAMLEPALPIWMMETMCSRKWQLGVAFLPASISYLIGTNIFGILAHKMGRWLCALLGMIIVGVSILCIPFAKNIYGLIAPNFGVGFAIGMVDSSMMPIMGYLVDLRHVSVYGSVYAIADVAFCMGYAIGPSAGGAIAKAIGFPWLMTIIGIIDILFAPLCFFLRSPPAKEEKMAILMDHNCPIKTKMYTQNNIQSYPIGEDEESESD

| SMILES | Ki [1] | Ki [2] | Ki [3] | Ki [4] | Ki [5] | Ki [6] | Ki [7] | IC50 [8] |
| --- | --- | --- | --- | --- | --- | --- | --- | --- |
| CCC(=O)OC(C[C@@H]1CCCC(CC(=O)c2ccccc2)N1C)c1ccccc1 (single isomer, unassigned) | 8.86 µM | 0.15 µM | 6.88 µM | 4.87 µM | 4.75 µM |  |  |  |
| CC(C)S(=O)(=O)OC(C[C@@H]1CCCC(CC(=O)c2ccccc2)N1C)c1ccccc1 (single isomer, unassigned) | 47.7 µM | 0.015 µM | 4.6 µM | 16.1 µM |  | 2.09 µM |  |  |
| CCCC(=O)OC(C[C@@H]1CCCC(CC(=O)c2ccccc2)N1C)c1ccccc1 (single isomer, unassigned) | > 100 µM | 0.5 µM | 4.82 µM | 12.2 µM | 3.38 µM |  |  |  |
| CC(C)C(=O)OC(C[C@@H]1CCCC(CC(=O)c2ccccc2)N1C)c1ccccc1 (single isomer, unassigned) | > 100 µM | 0.06 µM | 2.38 µM | 1.06 µM | 2.61 µM |  |  |  |
| CN1[C@@H](CC(=O)c2ccccc2)CCC[C@H]1C[C@H](OS(=O)(=O)c1cccs1)c1ccccc1 | 53.8 µM | 0.013 µM | 19.9 µM | 18.1 µM |  | 4.23 µM |  |  |
| CN1[C@@H](CCc2cccc3ccccc23)CCC[C@H]1CCc1cccc2ccccc12 |  |  |  |  |  |  | 0.63 µM |  |
| CC(=O)OC(C[C@@H]1CCCC(CC(=O)c2ccccc2)N1C)c1ccccc1 (single isomer, unassigned) | > 100 µM | 0.07 µM | 4.64 µM | 31.4 µM | 8.05 µM |  |  |  |
| CN1C(CC(=O)c2ccccc2)CCC[C@H]1CC(OS(=O)(=O)Cc1ccccc1)c1ccccc1 (single isomer, unassigned) | 46.6 µM | 0.013 µM | 14.7 µM | 4.52 µM |  | 3.98 µM |  |  |
| Cc1ccc(C(=O)O[C@@H](C[C@@H]2CCC[C@H](CC(=O)c3ccccc3)N2C)c2ccccc2)cc1 | > 100 µM | 1.62 µM | 2.06 µM | 1.51 µM | 1.76 µM |  |  |  |
| COc1ccc(C(=O)O[C@@H](C[C@@H]2CCC[C@H](CC(=O)c3ccccc3)N2C)c2ccccc2)cc1 | 18.4 µM | 19.3 µM | 3.8 µM | 2.04 µM | 2.98 µM |  |  |  |
| CN1C(CC(=O)c2ccccc2)CCC[C@H]1CC(OS(=O)(=O)c1ccc([N+](=O)[O-])cc1)c1ccccc1 (single isomer, unassigned) | 53.8 µM | 0.013 µM | 19.9 µM | 18.1 µM |  | 4.23 µM |  |  |
| CN1C(CC(=O)c2ccccc2)CCC[C@H]1CC(OS(=O)(=O)c1ccc(Cl)cc1)c1ccccc1 (single isomer, unassigned) | > 100 µM | 0.016 µM | 10.8 µM | 4.38 µM |  | 3.24 µM |  |  |
| CN1[C@@H](CC(=O)c2ccccc2)CCC[C@H]1C[C@H](OC(=O)c1cccs1)c1ccccc1 | 36.2 µM | 0.86 µM | 3.02 µM | 9.7 µM | 6.37 µM |  |  |  |
| CN1[C@@H](CC(=O)c2ccccc2)CCC[C@H]1C[C@H](OS(=O)(=O)c1cccc2ccccc12)c1ccccc1 | > 100 µM | 0.017 µM | 4.14 µM | 34.5 µM |  | 4.12 µM |  |  |
| Cc1ccc(S(=O)(=O)OC(C[C@@H]2CCCC(CC(=O)c3ccccc3)N2C)c2ccccc2)cc1 (single isomer, unassigned) | 18 µM | 0.005 µM | 29.1 µM | 16.2 µM |  | 10.8 µM |  | 0.002 µM |
| CN1C(CC(=O)c2ccccc2)CCC[C@H]1CC(OC(=O)c1ccccc1)c1ccccc1 (single isomer, unassigned) | > 100 µM | 2.87 µM | 2.31 µM | 2.07 µM | 1.53 µM |  |  | 0.85 µM |
| CCCCS(=O)(=O)OC(C[C@@H]1CCCC(CC(=O)c2ccccc2)N1C)c1ccccc1 (single isomer, unassigned) | 41 µM | 0.011 µM | 11.8 µM | 5.16 µM |  | 1.98 µM |  |  |
| CN1[C@@H](CC(=O)c2ccccc2)CCC[C@H]1C[C@H](OS(=O)(=O)c1ccc2ccccc2c1)c1ccccc1 | 18.5 µM | 0.01 µM | 13.4 µM | 5.06 µM |  | 2.48 µM |  |  |
| CN1C(CC(=O)c2ccccc2)CCC[C@H]1CC(OS(=O)(=O)c1ccccc1)c1ccccc1 (single isomer, unassigned) | 34.8 µM | 0.008 µM | 10.7 µM | 37.3 µM |  | 3.5 µM |  | 1.6 µM |
| CN1C(CC(=O)c2ccccc2)CCC[C@H]1CC(OS(=O)(=O)c1ccc(F)cc1)c1ccccc1 (single isomer, unassigned) | 24.2 µM | 0.012 µM | 17.9 µM | 4.68 µM |  | 3 µM |  |  |
